Measurements taken from PubChem BioAssay.
Results filed as inconclusive are left out.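 How the source made its calls, unless noted: active means viability increase at or above a cutoff of the median across tested compounds plus 3 SD (cut at about 8.5% in these data, passing the limit was not always enough); inconclusive means some gains above the cutoff, reason not given; inactive means the rest.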

Legend:
[1] = OD615 S. cerevisiae growth inhibition, permissive medium, pilot counter-assay, permissive growth control for S. cerevisiae lifespan shortening project (AID 705;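 active means growth inhibition above 25% in both replicates, a cutoff set 3 SD above the mean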); conditions: OD615, 24 h, at 10 µM, active compounds read high
How it was run: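 System: S. cerevisiae with engineered DeaD lifespan system / Measured by: absorbance (optical density) at 615 nm / Read-out: reduction in yeast growth (OD615) / Times: 4 h cell pre-growth, 24 h exposure at 30 °C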

[2] = Restrictive medium S. cerevisiae growth inhibition, OD615, pilot screen of yeast lifespan reduction project, restrictive growth control (AID 706;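 active means growth inhibition above a set limit, 3 SD over mean compound inhibition, in both replicates, cut at about 43% in these data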;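 further: modified DeaD lifespan yeast strain shifted to restrictive glucose medium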); conditions: OD615, 48 h, at 10 µM, active compounds read high
How it was run: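 System: Engineered S. cerevisiae DeaD strain | Buffer or medium: Glucose-based CSMM-D restrictive medium | Schedule: 4 h pre-incubation, 48 h exposure at 30 °C | Technique: Optical density at 615 nm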

[3] = viability gain of MRP-1-high H69AR cells under doxorubicin, pilot screen, MRP-1 activator project, CellTiter-Glo, duplicate (AID 807); conditions: H69AR viability with doxorubicin, CellTiter-Glo luminescence; at 10 µM; active compounds read high;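 further: compound pretreatment 18-22 h then 72 h combined with doxorubicin; 0% = doxorubicin alone and 100% = vehicle without doxorubicin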
[4] = growth suppression of beta-catenin knockout HCT116, pilot screen, human colon tumor cells (AID 823;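 active means cell viability at or below a set limit in both duplicate runs, the limit being the all-compound median minus 4 SD, cut at about 23% in these data, passing the limit was not always enough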;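 further: 0% = wells killed by 20 µM Hyamine and 100% = untreated DMSO cell wells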); conditions: CellTiter-Glo, 60 h, at 10 µM, active compounds read low
[5] = growth suppression of PTEN-deleted HCT116, pilot screen, cell-based, HCT116 clonal line, CellTiter-Glo (AID 824;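 active means viability at or below 27.92% in each of two runs, the all-compound median minus 4 SD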;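 further: 0% = 20 µM Hyamine control and 100% = vehicle cell control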); conditions: 60 h, at 10 µM, active compounds read low
[6] = inhibitors of the yeast RAM network, pilot screen, dse1pr::URA3 reporter, 5-FOA selection (AID 869;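 active means inhibition over a set limit, the all-compound mean plus 3 SD, in both replicate runs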;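 further: 0% = DMSO wells with no growth and 100% = 10 µM 1-NA-PP1 with full growth; RAM network block rescues cells from 5-FOA so hits raise OD615 growth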); conditions: S. cerevisiae dse1pr::URA3 5-FOA growth, OD615, 2 d; at 10 µM; active compounds read high; strain carries analog-sensitive mutant Cbk1 kinase
[7] = RAM signaling pathway blockade in yeast – S. cerevisiae, Pdr1DBD-CYC8 efflux-inhibited sensitized strain, primary screen (AID 1298;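 active means RAM network inhibition above 8.4% in each of two replicates, 3 SD over the compound average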;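 further: 0% = DMSO untreated cells without growth and 100% = 10 µM 1-NA-PP1 full growth; higher means more yeast growth rescued from 5-FOA killing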); conditions: S. cerevisiae cbk1-as DSE1-URA3 strain, 5-FOA growth OD615, 2 d; at 50 µM; active compounds read high

O=C(Cn1cc2c(n1)CCCC2)N1CCc2ccccc21
inactive: growth inhibition [1] -7.55% | growth inhibition [2] 9.02% | viability increase [3] -2.04% | viability [4] 66% | viability [5] 77.4% | inhibition [6] 2.28% | RAM network inhibition [7] -1.03%

O=C1CCc2cc(S(=O)(=O)NC(C(=O)NCc3cccnc3)c3ccccc3)ccc2N1 (stereo not drawn)
inactive: growth inhibition [1] -5.88% | growth inhibition [2] 4.59% | viability increase [3] -2.98% | viability [4] 100% | viability [5] 98.3% | inhibition [6] -0.185% | RAM network inhibition [7] 3.79%

CCS(=O)(=O)n1nc(-c2ccccc2)cc1N
inactive: growth inhibition [1] -3.12% | growth inhibition [2] -16.4% | viability increase [3] -1.52% | viability [4] 98.7% | viability [5] 96.7% | inhibition [6] 0.555% | RAM network inhibition [7] 1.53%

O=C(Nc1ccccc1Oc1ccccc1)C1CC1
inactive: growth inhibition [1] -13.6% | growth inhibition [2] 3.26% | viability increase [3] -2.26% | viability [4] 89.5% | viability [5] 93.1% | inhibition [6] 0.595% | RAM network inhibition [7] 3.21%

O=C(Nc1ccc(Oc2ccc(NC(=O)C3CCCO3)cc2)cc1)C1CCCO1 (stereo not drawn)
inactive: growth inhibition [1] -2.75% | growth inhibition [2] -11% | viability increase [3] -5.07% | viability [4] 85.7% | viability [5] 96.7% | inhibition [6] 3.62% | RAM network inhibition [7] -0.11%

COc1ccc(N2C(=O)C3CCCN3C2c2cc(OC)c(OC)cc2OC)cc1 (stereo not drawn)
inactive: growth inhibition [1] 8.35% | growth inhibition [2] 5.12% | viability increase [3] -3.74% | viability [4] 102% | viability [5] 90.4% | inhibition [6] 0.47% | RAM network inhibition [7] 7.38%

COc1cccc(CN2CCNC(=O)C2CC(=O)O)c1OC (stereo not drawn)
inactive: growth inhibition [1] -18.3% | growth inhibition [2] -12.7% | viability increase [3] -2.76% | viability [4] 101% | viability [5] 97% | inhibition [6] 1.81% | RAM network inhibition [7] 2.85%

CNC(=O)c1c(N)sc2c1CCCCC2
inactive: growth inhibition [1] -2.01% | growth inhibition [2] 8.19% | viability increase [3] -3.12% | viability [4] 88.8% | viability [5] 88.1% | inhibition [6] 1.19% | RAM network inhibition [7] 4.13%

CCOc1ccc(-n2c(Cc3cc(=O)[nH]c(=O)[nH]3)nnc2SCC(=O)OC)cc1
inactive: growth inhibition [1] -2.32% | growth inhibition [2] 3.42% | viability increase [3] 1.38% | viability [4] 104% | viability [5] 97.3% | inhibition [6] 2.62% | RAM network inhibition [7] 0.78%

CCSCCOC(=O)C1=C(C)N(C)C(=O)NC1c1cc(OC)ccc1OC (stereo not drawn)
inactive: growth inhibition [1] 0.26% | growth inhibition [2] -2.77% | viability increase [3] 1.05% | viability [4] 94.2% | viability [5] 93.8% | inhibition [6] 0.645% | RAM network inhibition [7] 2.69%

COc1ccc(N(CC(=O)Nc2nccs2)S(=O)(=O)c2c(C)nn(C)c2C)cc1
inactive: growth inhibition [1] -18.2% | growth inhibition [2] -6.82% | viability increase [3] -3.77% | viability [4] 93% | viability [5] 87.5% | inhibition [6] 3% | RAM network inhibition [7] 3.8%

COc1ccc(O)c(-c2[nH]ncc2C(=O)c2ccccc2C)c1
inactive: growth inhibition [1] -7.88% | growth inhibition [2] -5.12% | viability increase [3] -0.59% | viability [4] 100% | viability [5] 98.5% | inhibition [6] -0.045% | RAM network inhibition [7] -0.67%

CC1CCN(CC(C)OC(=O)c2ccc3c(c2)OCCO3)CC1 (stereo not drawn)
inactive: growth inhibition [1] -8.49% | growth inhibition [2] 6.58% | viability increase [3] -0.68% | viability [4] 112% | viability [5] 105% | inhibition [6] 1.62% | RAM network inhibition [7] 3.4%

CCOc1ccc(C2C(C(=O)NC)=C(C)Nc3nc4ccccc4n32)cc1OC (stereo not drawn)
inactive: growth inhibition [1] -4.37% | growth inhibition [2] -0.94% | viability increase [3] 0.24% | viability [4] 98.8% | viability [5] 103% | inhibition [6] 1.18% | RAM network inhibition [7] 2.01%

COc1ccc(NC(=O)CCS(=O)(=O)c2cccc3nonc23)c(OC)c1
inactive: growth inhibition [1] -4.67% | growth inhibition [2] -11.7% | viability increase [3] -2.54% | viability [4] 96.2% | viability [5] 93.8% | inhibition [6] 0.51% | RAM network inhibition [7] 2.06%

O=C(CCCC(=O)NCC1CCCO1)NCC1CCCO1 (stereo not drawn)
inactive: growth inhibition [1] -1.28% | growth inhibition [2] 7.34% | viability increase [3] -1.38% | viability [4] 101% | viability [5] 101% | inhibition [6] 0.185% | RAM network inhibition [7] 1.12%

CN(C)S(=O)(=O)c1ccc2c(c1)c(=O)c(C(=O)N1CCOCC1)cn2C
inactive: growth inhibition [1] -8.25% | growth inhibition [2] 2.44% | viability increase [3] 0.13% | viability [4] 103% | viability [5] 89.4% | inhibition [6] 1.79% | RAM network inhibition [7] -0.67%

O=C(c1cc(-c2ccc(Cl)c(Cl)c2)on1)N1CCCC1
inactive: growth inhibition [1] -5.55% | growth inhibition [2] 0.315% | viability increase [3] 4.2% | viability [4] 111% | viability [5] 102% | inhibition [6] 1.99% | RAM network inhibition [7] 1.27%

COc1ccc(N(C)S(=O)(=O)c2cccc(C(=O)NC3=NCCS3)c2)cc1
inactive: growth inhibition [1] -4.93% | growth inhibition [2] -1.7% | viability increase [3] -1.55% | viability [4] 91.6% | viability [5] 89.8% | inhibition [6] 1.13% | RAM network inhibition [7] 2.28%

COc1cc2[nH]c(=O)n(CCCCCC(=O)NCCCN3CCC(C)CC3)c(=O)c2cc1OC
inactive: growth inhibition [1] -13.8% | growth inhibition [2] -6.3% | viability increase [3] -0.8% | viability [4] 93.8% | viability [5] 101% | inhibition [6] 1.68% | RAM network inhibition [7] 2.66%

Cn1c(=O)[nH]c(=O)c2c1nc(SCCN1CCOCC1)n2CCCc1ccccc1
inactive: growth inhibition [1] -6.32% | growth inhibition [2] -14.4% | viability increase [3] -3.69% | viability [4] 96.8% | viability [5] 85.5% | inhibition [6] 0.63% | RAM network inhibition [7] 4.46%

O=C(c1cc(-c2ccccc2)nc2ccccc12)N1CCOCC1
inactive: growth inhibition [1] -4.54% | growth inhibition [2] -9.07% | viability increase [3] -3.82% | viability [4] 102% | viability [5] 90.8% | inhibition [6] -0.135% | RAM network inhibition [7] 1.87%

O=C(CSc1cn(CCNC(=O)c2cccs2)c2ccccc12)NCC1CCCO1 (stereo not drawn)
inactive: growth inhibition [1] -13.8% | growth inhibition [2] -23.4% | viability increase [3] 0.16% | viability [4] 96.2% | viability [5] 96.1% | inhibition [6] 1.61% | RAM network inhibition [7] 1.6%

COc1cc(C(=O)NCc2ccco2)c(Br)c(OC)c1OC
inactive: growth inhibition [1] -1.05% | growth inhibition [2] -12.5% | viability increase [3] -4.68% | viability [4] 98.3% | viability [5] 96% | inhibition [6] 0.865% | RAM network inhibition [7] -0.16%
